The record followed here is ChEMBL document CHEMBL2146367, “Novel fluorescent ceramide derivatives for probing ceramidase substrate specificity” (Bioorg Med Chem, 2012).

The target of experiment [1] is T1, Acid ceramidase (Homo sapiens) (UniProt Q13510).
T1 sequence (whole entry): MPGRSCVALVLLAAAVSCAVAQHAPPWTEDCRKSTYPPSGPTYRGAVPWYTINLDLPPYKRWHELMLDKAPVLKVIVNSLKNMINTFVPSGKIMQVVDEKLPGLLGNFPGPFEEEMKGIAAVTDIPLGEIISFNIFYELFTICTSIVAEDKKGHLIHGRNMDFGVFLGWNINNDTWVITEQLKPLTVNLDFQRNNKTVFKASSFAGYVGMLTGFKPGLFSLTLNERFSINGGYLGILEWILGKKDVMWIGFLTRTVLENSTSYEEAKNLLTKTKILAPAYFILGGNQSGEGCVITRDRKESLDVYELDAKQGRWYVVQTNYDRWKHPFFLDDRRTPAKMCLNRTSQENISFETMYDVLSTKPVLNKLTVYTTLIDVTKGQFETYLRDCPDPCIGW
Put plainly: Activity of human recombinant acid ceramidase expressed in baculovirus infected Sf9 cells assessed as hydrolysis at 20 uM after 150 mins by TLC-based fluorescence imaging. More on the design: scale not given: the % may be the effect or the level left. In outline: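 Micellar assay with insect-cell-expressed human aCDase in 200 mM sodium acetate pH 4.5, 200 mM NaCl, 0.1% Triton X-100. Substrate at 20 µM final, 150 min at 37 °C. Quenched with chloroform/methanol 2:1, organic layer separated on silica TLC. Spots imaged at ex 550/em 600 nm (Nile Red) or ex 430/em 550 nm (NBD). Percent cleavage taken from cleaved/(cleaved+uncleaved) fluorescence; mean ± SD, n=3.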

The target of experiment [2] is T1, Acid ceramidase (Homo sapiens). As to the kind of experiment: Activity of human recombinant acid ceramidase expressed in baculovirus infected Sf9 cells assessed as hydrolysis at 80 uM after 150 mins by TLC-based fluorescence imaging in presence of DP-24a. In outline:
(§1)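 Inhibition runs used 30 µg/mL aCDase with inhibitor at 50 µM, in pH 4.5 sodium acetate buffer with 200 mM NaCl and 0.1% Triton X-100. Substrate set per compound at 80, 55 or 160 µM; DMSO <5%. Incubated 150 min at 37 °C, then extracted and run on TLC with fluorescence imaging. Activity expressed relative to an inhibitor-free control; mean ± SD of three experiments, with significance by p value.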

For experiment [3], the target named is Neutral ceramidase (Homo sapiens) (UniProt Q9NR71). As to the kind of experiment: Activity of human recombinant neutral ceramidase assessed as hydrolysis at 20 uM after 60 mins by TLC-based fluorescence imaging. More on the design: scale not given: the % may be the effect or the level left. In outline: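 Recombinant human nCDase at 20 ng/mL final, with substrate at 20 µM final, in 200 mM sodium acetate pH 7.0, 200 mM NaCl, 0.1% Triton X-100. Incubated 60 min at 37 °C. Stopped with chloroform/methanol 2:1 and centrifuged 2 min at 10,000 rpm; organic layer run on TLC. Percent hydrolysis from imaged fluorescence of product versus substrate; mean ± SD, n=3.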
Neutral ceramidase (Homo sapiens), sequence (Q9NR71 whole entry): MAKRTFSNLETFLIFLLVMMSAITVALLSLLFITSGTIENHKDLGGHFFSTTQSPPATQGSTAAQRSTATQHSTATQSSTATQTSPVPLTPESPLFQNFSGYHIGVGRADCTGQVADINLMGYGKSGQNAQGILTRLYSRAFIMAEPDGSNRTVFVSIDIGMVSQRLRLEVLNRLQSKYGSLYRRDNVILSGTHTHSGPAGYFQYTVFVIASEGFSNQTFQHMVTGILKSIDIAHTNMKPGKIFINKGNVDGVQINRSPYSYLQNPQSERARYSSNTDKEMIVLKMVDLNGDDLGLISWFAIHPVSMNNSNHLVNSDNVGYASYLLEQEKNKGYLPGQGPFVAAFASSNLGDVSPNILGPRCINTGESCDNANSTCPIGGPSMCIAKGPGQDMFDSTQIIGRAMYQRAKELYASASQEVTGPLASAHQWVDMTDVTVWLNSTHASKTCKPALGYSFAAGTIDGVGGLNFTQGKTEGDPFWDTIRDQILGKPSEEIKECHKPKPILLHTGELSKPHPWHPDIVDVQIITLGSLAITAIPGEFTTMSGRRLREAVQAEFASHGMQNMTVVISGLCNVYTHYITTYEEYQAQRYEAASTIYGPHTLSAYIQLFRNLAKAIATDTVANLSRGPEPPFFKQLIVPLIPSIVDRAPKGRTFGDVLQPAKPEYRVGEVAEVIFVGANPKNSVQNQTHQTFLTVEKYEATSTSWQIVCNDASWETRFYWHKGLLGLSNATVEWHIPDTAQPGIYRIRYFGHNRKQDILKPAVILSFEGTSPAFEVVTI

Experiment [4] concerns the target T1, Acid ceramidase (Homo sapiens). As to the kind of experiment: Activity of human recombinant acid ceramidase expressed in baculovirus infected Sf9 cells assessed as hydrolysis at 80 uM after 150 mins by TLC-based fluorescence imaging in presence of B-13. In outline:
as §1

For experiment [5] the target is unchanged. As to the kind of experiment: Activity of human recombinant acid ceramidase expressed in baculovirus infected Sf9 cells assessed as hydrolysis at 160 uM after 150 mins by TLC-based fluorescence imaging in presence of B-13. In outline:
as §1

The target is the same in experiment [6]. As to the kind of experiment: Activity of human recombinant acid ceramidase expressed in baculovirus infected Sf9 cells assessed as hydrolysis at 160 uM after 150 mins by TLC-based fluorescence imaging in presence of DP-24a. In outline:
as §1

The next experiment has as its system Tachypleus tridentatus. Put plainly: Activity of japanese horseshoe crab acid ceramidase after 30 mins by TLC-based fluorescence imaging.
Experiment [7] has as its target T1, Acid ceramidase (Homo sapiens). As to the kind of experiment: Activity of human recombinant acid ceramidase expressed in baculovirus infected Sf9 cells assessed as hydrolysis at 55 uM after 150 mins by TLC-based fluorescence imaging in presence of DP-24a. In outline:
as §1

Experiment [8] has the same target. As to the kind of experiment: Activity of human recombinant acid ceramidase expressed in baculovirus infected Sf9 cells assessed as hydrolysis at 55 uM after 150 mins by TLC-based fluorescence imaging in presence of B-13. In outline:
as §1

Active and inactive are the calls of the source. No cut-off for these calls is given here.

Regarding `CCCCCCCCCCCCC/C=C/[C@@H](O)[C@H](CO)NC(=O)CCCCCCCCCCCOc1ccc2c(=O)cc3oc4cc(N(CC)CC)ccc4nc-3c2c1`, the Activity in [1] was 6.1%; in experiment [3] it was 3.3%. The outcome in experiment [2] and in experiment [4] was inactive.

Consider `CCCCCCCCCCCCCCCC(=O)N[C@@H](CO)[C@H](O)/C=C/CCCCCCCCCNc1ccc([N+](=O)[O-])c2nonc12`, for which the Activity is 5.6% in experiment [1] and 6.2% in experiment [3]. Besides, the outcome in experiment [5] and in experiment [6] was inactive.

As for `CCCCCCCCCCCCC/C=C/[C@@H](O)[C@H](CO)NC(=O)CCCCCCCCCCCNc1ccc([N+](=O)[O-])c2nonc12`, the Michaelis constant (Km) in the experiment with Tachypleus tridentatus was 59 µM. Also, in the experiment on Tachypleus tridentatus, the maximal velocity (Vmax) turned out to be 0.8 pmol/min. The Activity in experiment [1] and in experiment [3] was 9.9% in each case. Moreover, the outcome in experiment [2] and in [4] was inactive.

For `CCCCCCCCCCCCCCCC(=O)N[C@@H](CO)[C@H](O)/C=C/CCCCCCCCCOc1ccc2c(=O)cc3oc4cc(N(CC)CC)ccc4nc-3c2c1`, the Activity in experiment [1] amounted to 6.3%; in [3], 3.9%. Also, the result in experiment [7] and in experiment [8] was inactive.
